In PubChem BioAssay AID522 (The Scripps Research Institute Molecular Screening Center, 2006) one finds activation data, which are given here for 48 compounds.

Out of some 65,000 compounds screened, about 1,200 (1.8%) were called active. The sample holds actives, similar compounds and a random draw of the others, so the mix is not that of the screen. Values without a mark were called inactive.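 How the source made its calls: active means activation above the mean activation of all tested compounds plus 3 SD (cut at about 50% in these data); inactive means the rest.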

Sequence of Steroidogenic factor 1 (Homo sapiens) (Q13285 whole entry, looked up, the tested form may be a part): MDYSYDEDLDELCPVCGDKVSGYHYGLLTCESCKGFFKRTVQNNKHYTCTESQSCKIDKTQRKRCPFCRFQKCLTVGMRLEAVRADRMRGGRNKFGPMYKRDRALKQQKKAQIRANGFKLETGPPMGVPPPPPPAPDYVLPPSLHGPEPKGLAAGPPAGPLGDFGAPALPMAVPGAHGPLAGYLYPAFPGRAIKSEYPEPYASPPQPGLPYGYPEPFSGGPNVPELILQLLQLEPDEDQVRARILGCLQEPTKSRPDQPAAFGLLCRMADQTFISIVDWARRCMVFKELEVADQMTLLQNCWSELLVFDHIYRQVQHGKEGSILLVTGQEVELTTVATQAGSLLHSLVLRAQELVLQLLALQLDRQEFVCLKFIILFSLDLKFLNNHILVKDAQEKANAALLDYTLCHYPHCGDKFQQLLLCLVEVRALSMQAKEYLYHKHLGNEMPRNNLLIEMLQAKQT

This experiment has as its target Steroidogenic factor 1 (Homo sapiens) (UniProt Q13285). Kind of experiment: SF-1 ligand-binding domain transactivation enhancers – cell-based, CHO-K1, Gal4-SF-1 LBD, luciferase luminescence, primary screen (AID 522). The conditions noted are these: CHO-K1 Gal4-SF-1 LBD luciferase reporter; at 10 µM; hits give high values; % increase over DMSO SF-1-specific signal. Put shortly:
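System: CHO-K1 cells with Gal4–hSF-1 LBD chimera plus Gal4-driven luciferase; quantity: 4,000 CHO-K1 cells per well; compound: one dose, 10 µM compound, 1% DMSO; times: 20 h compound treatment, 37 °C; measured by: SteadyLite luciferase luminescence; read-out: percent activation versus DMSO; benchmarks: DMSO and mock-transfected background; replicates: one test per compound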
In general terms: In a reporter assay the amount or activity of a reporter protein is the signal.
Regarding `Cc1ccc(S(=O)(=O)NCc2cn3ccsc3n2)c(C)c1`, the activation was -0.8%.
In the case of `Cc1ccc(N2C(=O)c3ccccc3C2(O)c2ncc[nH]2)cc1` (stereo not drawn) it was 6.2%; in that of `O=C1CC(N2CCN(C(c3ccccc3)c3ccccc3)CC2)C(=O)N1` (stereo not drawn), -23%; in that of `Cc1nc2ccc(C(=O)N3CCSCC3)cc2s1`, 0.4%.
For `COc1ccc2c(c1)CCc1c(C(=O)N3CCc4ccccc4C3)noc1-2`, the activation was 2.4%.
The same measure for `CCC(=O)Oc1cccc(C(=O)Nc2ccc(-c3nnc(-c4ccco4)o3)cc2)c1`: 79.8% (active); for `CCOC(=O)C1CCc2nc3ccccc3c(=O)n21` (stereo not drawn): 2.2%; for `COc1ccc(NC(=O)c2cccc(NC(=O)c3ccco3)c2)c(OC)c1`: -29.9%.
Consider `O=C(Nc1ccc2c(c1)OCCO2)c1ccncc1`, for which the activation was 20.3%.
For the compound `Cc1cc2nc(-c3ccc(NC(=O)c4cccnc4)cc3)oc2cc1C`, the activation is 54.8% (active).
On to `Cc1ccc(Cn2ccc(NC(=O)C3C4CCC(C4)C3C(=O)O)n2)cc1` (stereo not drawn), for which the activation is 3.1%.
On to `O=C1C(=O)N(CCN2CCOCC2)C(c2ccccn2)/C1=C(/O)c1ccc(Cl)cc1` (stereo not drawn), for which the activation is -1.6%.
With `O=C(Nc1cccnc1)c1ccc2c(c1)OCO2`, the activation was 13.2%.
Turning to `CCc1nnc(NC(=O)c2c(O)c3c([nH]c2=O)CCCC3)s1`, the activation was 29.1%.
With `Cc1ccc(C(=O)Nc2ccc3c(c2)OCO3)cc1S(=O)(=O)N1CCCCC1`, the activation is 22.6%.
In the case of `CC(C)NS(=O)(=O)c1ccc(NC(=O)c2cccnc2)cc1` it was 33.9%.
The same measure for `Fc1ccc2nc(N3CCCCC3)sc2c1`: 43.3%; for `CN(c1ccc(C(=O)NCCC2=CCCCC2)cc1)S(C)(=O)=O`: 55.4% (active); for `CC(=O)Nc1ccc(S(=O)(=O)N2CCN(CCCOc3cc(C)ccc3C)CC2)cc1`: -14.5%.
Regarding `CC1C(c2ccccc2)=[N+]([O-])C2(CCCC2)N1O` (stereo not drawn), the activation is 18.6%.
The same measure for `O=C(O)CCC(=O)N(Cc1ccco1)c1nc(-c2ccccc2)cs1`: 9.9%.
Regarding `Cc1cccc(-n2ncc3c(N4CCc5ccccc54)ncnc32)c1`, the activation was 33.4%.
For `O=C(CSCc1cccs1)N1CCCC1`, the activation is 60.5% (active).
In the case of `CCCCOC(=O)c1ccc(N2C(=O)CC(N3CCN(C/C=C/c4ccccc4)CC3)C2=O)cc1` (stereo not drawn), the activation is -6.3%.
As for `COc1ccc(C(=O)Nc2ccc3c(c2)OCO3)cc1OC`, the activation was 55% (active).
In the case of `NC(=O)COc1ccc2c3c(c(=O)oc2c1)CCCCC3` it was -7.8%.
For `CC(C)CNC(=O)c1cc(-c2ccc(Br)cc2)on1`, the activation was 52.5% (active).
Consider `O=C(c1cccnc1NCc1ccccc1)N1CCOCC1`, for which the activation was -2.1%.
Consider `COc1ccc(CC(=O)Nc2ccc(-c3nnc(-c4ccccc4)o3)cc2)cc1`, for which the activation is -59.5%.
In the case of `Cc1ccc(Cn2c(NC(=O)c3ccco3)nc3ccccc32)cc1` it was -1.8%.
`CN(C)CCSc1nc(N)c2c3c(sc2n1)COC(C)(C)C3`: the activation is 3.5%.
`Cc1ccc(C(=O)NC2CC(C)(C)NC(C)(C)C2)c(C)c1`: the activation is 4.3%.
On to `COc1ccccc1OCCC(=O)OCC(=O)NC(=O)NC(C)(C)C`, for which the activation is 8.8%.
As for `N#C/C(=C1\CCCN1)c1nc(-c2ccccc2)cs1`, the activation is 30%.
As to `Cc1ccnc(NC(=O)c2ccc(NC(=O)c3ccco3)cc2)c1`, the activation was 46.9%.
Regarding `COc1ccc2c(c1)CCc1c(C(=O)Nc3c(C)n(C)n(-c4ccccc4)c3=O)noc1-2`, the activation was -6%.
In the case of `Cc1ccc(-c2noc(CCC(N)=O)n2)cc1`, the activation was 9.8%.
For the compound `O=C(CSc1nnc(-c2c[nH]c3ccccc23)n1-c1ccc(F)cc1)NCc1ccco1`, the activation was 15.7%.
In the case of `CCOC(=O)c1cc(NC(=O)c2cccnc2)cc(C(=O)OCC)c1` it was -4.7%.
In the case of `O=C(Nc1ccc(-c2nnc(-c3ccccc3)o2)cc1)C1CCCO1` (stereo not drawn) it was 65.9% (active); in that of `CCN(CC(=O)Nc1ccc2c(c1)OCCO2)Cc1cc(=O)oc2cc(C)c(C)cc12`, -19.6%.
In the case of `CCC1=C/C(=C\c2ccc3c(c2)OCO3)C(=O)S1` it was 0.1%; in that of `CNC(=O)NCCN1CCCC1=O`, 1%; in that of `O=C(Nn1cnc2ccccc2c1=O)c1ccc(F)cc1Cl`, 64.7% (active).
With `CCCCCOC(=O)NCCOC(=O)Nc1ccc(C(=O)OCC)cc1`, the activation was -12.6%.
In the case of `CC(C)COC(=O)c1ccc(NC(=O)C2C3C=CC(C3)C2C(=O)O)cc1` (stereo not drawn) it was 63.7% (active); in that of `O=C(NCc1ccco1)c1nc(-c2ccccc2)n(-c2ccccc2)n1`, -4.9%; in that of `Cn1c(COc2ccc(Cl)cc2)nc2ccccc2c1=O`, 45%.
